MrgX1 ag: agonists of human MrgX1 receptor, primary screen, HEK293 cells, Fluo-4 calcium flux; Mas-related G-protein coupled receptor member X1 (Homo sapiens), Q96LB2; Fluo-4 calcium fluorescence, agonist mode; active compounds read high; B-score at 10 µM; actives 0.44% (n = 310,000);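 active means calcium response B-score plate-corrected fluorescence ratio at least 3 library SD, with starting fluorescence B-score inside 5 SD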
Target sequence (Q96LB2 whole entry, looked up): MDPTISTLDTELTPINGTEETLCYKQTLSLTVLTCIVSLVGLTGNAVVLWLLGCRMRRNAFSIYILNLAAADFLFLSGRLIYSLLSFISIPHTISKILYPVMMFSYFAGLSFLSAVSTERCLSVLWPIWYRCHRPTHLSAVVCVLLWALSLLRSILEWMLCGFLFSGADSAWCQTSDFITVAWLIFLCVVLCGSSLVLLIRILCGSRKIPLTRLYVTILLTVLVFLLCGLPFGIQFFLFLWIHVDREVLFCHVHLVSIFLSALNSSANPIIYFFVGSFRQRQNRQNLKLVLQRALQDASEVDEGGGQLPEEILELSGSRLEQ
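Material: MrgX1-expressing HEK293 cells / Dosing: compound as first of three additions / Incubation: overnight seeding, then 1 h dark dye loading / Signal: Fluo-4 NW calcium fluorescence / Evaluation: B-scored fluorescence response ratio / Benchmarks: positive and negative control wells on each plate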
RGS4 act: RGS4 potentiators or activators, primary screen, cell-based, HEK293 M3R inducible RGS4, calcium flux | carbachol calcium flux Fluo4; active compounds read low | AID 463111, 2010 | actives 0.92% (n = 310,000) | B-score at 10 µM;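 active means B-score of the integrated calcium signal more than 4 SD below the library mean, with starting fluorescence not abnormally high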;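 further: negative B-score means reduced calcium response which marks RGS4 activation or potentiation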
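Reagent: ECmax carbachol challenge; Test system: M3R-expressing HEK293 line, RGS4 induced by doxycycline; Schedule: overnight RGS4 induction, 30 min dye load 37 °C, 20 min compound RT; Detection: calcium dye Fluo4 fluorescence; Read-out: Agonist-evoked peak-minus-minimum fluorescence over baseline, integrated ratio, B score.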
RGS4 inh: RGS4 inhibitors, primary screen, cell-based, HEK293 M3R inducible RGS4, calcium flux. Fluo-4 calcium flux; active compounds read high; triggered by carbachol at its EC20. B-score at 10 µM. actives 0.45% (n = 310,000);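 active means B-score, a plate-corrected calcium signal, over three deviations above library mean, with baseline fluorescence within five deviations of library mean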;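 further: RGS4 expression induced by doxycycline in cells with stable M3 receptor; B-score is computed from the integrated fluorescence ratio over baseline after carbachol; higher B-score means a larger calcium signal and so more RGS4 inhibition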
Target sequence (P49798 whole entry, looked up): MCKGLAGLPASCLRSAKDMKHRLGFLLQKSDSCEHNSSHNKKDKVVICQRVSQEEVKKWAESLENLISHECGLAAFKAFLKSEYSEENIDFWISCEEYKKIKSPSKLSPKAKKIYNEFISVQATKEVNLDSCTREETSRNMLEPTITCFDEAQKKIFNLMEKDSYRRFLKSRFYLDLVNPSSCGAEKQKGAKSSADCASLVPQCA
MrgX1 PAM: positive allosteric modulators of MrgX1, primary screen, HEK293 cells, Fluo-4 calcium flux; FDSS; active compounds read high; B-score at 10 µM; Mas-related G-protein coupled receptor member X1 (Homo sapiens), Q96LB2; actives 0.63% (n = 310,000); AID 588675, 2011;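 active means plate-corrected calcium response at least 3 library SD above typical, normal starting fluorescence, not activating the receptor alone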;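 further: compound read alongside a low EC10 to EC30 dose of BAM8-22 agonist; peak minus trough fluorescence over baseline measured at the second addition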
MrgX1 antagonist: antagonists of human MrgX1 receptor, primary screen, HEK293 cells, Fluo-4 calcium flux | Mas-related G-protein coupled receptor member X1 (Homo sapiens), Q96LB2 | BAM8-22 antagonism; active compounds read low | B-score at 10 µM | actives 1.3% (n = 310,000);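 active means calcium-response B-score plate-corrected more than 3 library SD below zero, starting fluorescence within 5 deviations, no agonist response on first addition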;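 further: peak minus trough fluorescence over baseline after final BAM8-22 challenge near maximal dose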
A number is an active result; 0 = inactive; - = not tested or not shown. Most compounds without a hit are left out; they make up all but 3.5% or so of the library.

SMILES	MrgX1 ag	RGS4 act	RGS4 inh	MrgX1 PAM	MrgX1 antagonist
O=C1/C(=C/c2cccc(F)c2)SC(=S)N1NS(=O)(=O)c1ccccc1	0	0	0	0	0
O=C(NCC1CCCO1)C(c1ccc(F)cc1)N(Cc1ccc2c(c1)OCO2)C(=O)c1ccc(CN2CCOCC2)o1 (stereo unspecified)	0	0	0	0	0
CSc1ncc(-c2ccc(Cl)cc2)[nH]1	0	0	0	0	0
CCCOc1ccc(C(=O)NNC(=S)NC(C)=O)cc1	0	0	0	0	0
COc1ccc(/C=N/n2cnn(Cc3ccccc3Cl)c2=S)cc1	0	0	0	0	0
CCCCNC(=O)COC(=O)c1ccc(C)c(NC(=O)c2ccco2)c1	0	0	0	0	0
CC(C)C(=O)O/N=C(\N)c1ccc(Oc2ccc(Cl)cc2)c([N+](=O)[O-])c1	0	-8.6	0	0	0
O=c1c2ccccc2nc(-c2ccccc2Cl)n1O	0	0	0	0	0
COc1ccc(/C=N/OC/C(O)=C(\C#N)c2nc3ccccc3[nH]2)cc1	0	0	0	0	-5.62
CC1CCN(C(=O)CNC(=O)CNC(=O)Cc2ccccc2)CC1	0	0	0	0	0
CCOC(=O)C1=NN(C(=O)c2ccc(OC)cc2)C(O)(c2ccc(Cl)cc2)C1 (stereo unspecified)	48.4	0	0	0	0
COc1ccc(C(=O)NC(=S)Nc2ccccc2F)cc1	0	0	0	0	0
COC(=O)c1ccccc1NC(=O)CC(=O)Nc1ccccc1C(=O)OC	0	0	0	0	0
CCC(CC)C(=O)Nc1cccc(C(=O)N2CCCCCC2)c1	0	0	0	0	0
COc1cc(/C=C2/C(=N)N3C(=NC2=O)SN=C3S(C)(=O)=O)ccc1OC(=O)c1ccco1	0	0	0	18	0
Cc1c(Cl)c([N+](=O)[O-])nn1Cc1ccc(C(=O)Nc2ccc(Cl)cn2)o1	0	0	0	0	-6.9
Cc1cc(C(=O)CSc2nncs2)c(C)n1-c1c(C)n(C)n(-c2ccccc2)c1=O	0	-9.4	0	0	0
COc1cccc(NC(=O)COC(=O)C2C3CC4OC(=O)C2C4C3)c1 (stereo unspecified)	0	0	0	0	0
N#Cc1c(C(F)(F)F)cc(-c2ccco2)nc1SCc1ccncc1	0	0	0	0	-5.1
COc1ccc(NC(=O)c2cc(S(=O)(=O)N3CCCCC3)ccc2N2CCCCC2)cn1	0	-7	0	0	0
Cc1nc(SCC(=O)NCc2ccco2)c2c(C)c(C)sc2n1	0	0	0	0	0
Cc1nc(C)n(CC(C)C(=O)N2CCN(S(=O)(=O)c3ccc(Cl)cc3)CC2)n1 (stereo unspecified)	0	0	0	0	0
Cc1cc([N+](=O)[O-])ccc1NC(=O)CCC(=O)N1CCCCCC1	0	0	0	0	0
COc1ccc(OCC(=O)NNC(=S)NC(=O)C2CC2)cc1	0	0	0	0	0
CNC(=O)CC1C(=O)N(c2ccc(OC)cc2)C(=S)N1NC(=O)c1cccc(F)c1 (stereo unspecified)	0	0	0	0	0
SMILES	MrgX1 ag	RGS4 act	RGS4 inh	MrgX1 PAM	MrgX1 antagonist
CCc1ccc(C(C)NC(=S)NC2CCCCC2)cc1 (stereo unspecified)	0	0	0	0	0
Cc1ccc(N=Nc2c(N)n[nH]c2N)cc1	0	0	0	0	0
Cc1nc2ccccn2c1C(=O)N=Nc1c(O)n(CCC(C)C)c2ccccc12	0	-7.3	0	0	0
O=C1C(=Cc2cccs2)C(=O)c2ccccc21	32	0	0	0	0
O=C(Nc1ccc(-c2cn3c(n2)SCC3)cc1)c1ccc2ccccc2n1	0	-7.4	0	0	0
CCOC(=O)C1CCN(C(=O)COc2ccc(S(=O)(=O)N3CCCC3)cc2C)CC1	0	0	0	0	0
O=C(NC1CCCCC1)C(c1ccc(F)cc1)N(CCc1ccccc1)C(=O)CN1C(=O)c2ccccc2S1(=O)=O (stereo unspecified)	0	0	0	0	-8.9
C=C1CC(C(=O)N/N=C/c2ccc(O)cc2)C1	0	0	0	0	-5.9
COc1cccc(NC(=O)CN(C)C(=O)c2ccccc2-c2nc3ccccc3s2)c1	0	0	0	0	0
COc1ccc(/C=C/C(=O)c2ccc3ccccc3c2O)cc1CN1CCOCC1	0	0	0	0	-4.69
C=CCOc1ccc(/C=C2\SC(=S)N(NS(=O)(=O)c3ccc(C)cc3)C2=O)cc1	0	-7	0	0	0
COc1ccc2c(c1)c(C(O)CN1CCN(Cc3ccc4c(c3)OCO4)CC1)c(C)n2C (stereo unspecified)	0	0	0	0	0
N#C/C(=C(/O)COC(=O)Cc1c[nH]c2ccccc12)c1nc2ccccc2[nH]1	0	0	0	0	-4.93
CCC1=NN2C(=N)/C(=C\c3cccn3-c3ccc(Cl)cc3)C(=O)N=C2S1	0	0	0	8.09	0
COc1cccc(C(C(=O)NCc2ccco2)N(Cc2ccco2)C(=O)Cn2nnc3ccccc32)c1 (stereo unspecified)	0	-7.2	0	0	0
Cc1ccc(S(=O)(=O)N2[C@@H](c3ccccc3)C(C(=O)O)=CC[C@H]2c2cccc(Cl)c2)cc1	0	-	-	7.4	0
CCOC(=O)c1c(-n2cnnn2)sc2c1CCCC2	0	0	0	0	0
COc1ccc(-c2csc(NC(=O)C3CCCO3)n2)cc1 (stereo unspecified)	0	-7.02	0	0	0
Cc1cc2[nH]c3c(c[n+](C)c4ccccc34)c2cc1C	0	-7.06	0	0	0
CSc1nc2ccccc2cc1/C=C(\C#N)c1ccccc1	0	0	0	0	0
CCC(=NC(C)c1ccccc1)c1c(O)n(C)c(=O)n(C)c1=O (stereo unspecified)	0	0	0	0	-7.4
C/[N+]([O-])=C\C1C(=O)CC(C)(C)CC1=O	0	0	0	0	0
Cc1ccc(CNC(=O)C2CCCN2C(=O)Nc2ccc(C)cc2)cc1 (stereo unspecified)	0	0	0	0	0
CCOC(=O)C(=O)NNc1ccc(C)cc1	0	0	0	0	-9.02

Source: PubChem (Johns Hopkins Ion Channel Center)
